The source of these data is BindingDB's records for doi:10.1124/dmd.106.013888 (Act, 2007).

In the assay the target is T1, Lanosterol 14-alpha demethylase (Homo sapiens, UniProt Q16850).
T1 sequence (Q16850 whole entry): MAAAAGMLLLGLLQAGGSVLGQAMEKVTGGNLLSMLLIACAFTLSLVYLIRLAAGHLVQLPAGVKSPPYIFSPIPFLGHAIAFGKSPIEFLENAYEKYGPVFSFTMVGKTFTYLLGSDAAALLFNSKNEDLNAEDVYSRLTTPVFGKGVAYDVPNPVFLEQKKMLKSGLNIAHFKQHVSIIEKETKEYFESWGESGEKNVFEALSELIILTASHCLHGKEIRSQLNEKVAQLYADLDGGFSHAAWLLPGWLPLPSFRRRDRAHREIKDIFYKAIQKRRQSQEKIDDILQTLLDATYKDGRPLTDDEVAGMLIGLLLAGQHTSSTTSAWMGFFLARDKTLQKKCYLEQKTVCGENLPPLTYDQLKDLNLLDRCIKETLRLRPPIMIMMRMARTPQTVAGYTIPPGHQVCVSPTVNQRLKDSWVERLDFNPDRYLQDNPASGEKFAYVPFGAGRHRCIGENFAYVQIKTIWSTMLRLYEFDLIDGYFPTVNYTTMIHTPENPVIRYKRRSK
Kind of assay: Inhibition of human CYP51 expressed in Topp 3 cells by lanosterol demethylase assay. A digest of the protocol:
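0.5 ml phosphate buffer pH 7.4 with KCN, NADPH regenerating system, 60 min at 37 °C. Triene product extracted and quantified by chromatography (ergosterol internal standard). IC50 read from plot of % activity remaining vs concentration.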

A word on the IC50: it is the concentration needed to halve the response being measured. Read a low IC50 as inhibition by little substance. Take `O=c1c(CC[S+]([O-])c2ccccc2)c(O)n(-c2ccccc2)n1-c1ccccc1` (stereo unspecified) [1,2-Diphenyl-3,5-dioxo-4-(2-phenylsulfinylethyl)pyrazolidine]: the 50% inhibitory concentration (IC50) is more than 200 µM.
